Experimental findings from ChEMBL document CHEMBL4819034, “Tricyclic-Carbocyclic RORγt Inverse Agonists-Discovery of BMS-986313” (J Med Chem, 2021) are described below.

Data set [1] can be described thus: Half life in rat liver microsomes. It counts as ADME, Microsome. The essentials:
(§1)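 Liver microsome half-life (min) measured in human, mouse, rat, dog and cyno liver microsomes.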

The nature of data set [2]: Half life in dog liver microsomes. In kind it is ADME, Canis lupus familiaris, Microsome. The essentials:
as §1
On the technique in general: Microsomes from liver hold many membrane-bound enzymes, among them those of drug oxidation.

Data set [3] in a line: Metabolic stability in human liver microsomes assessed as parent compound remaining. In kind it is ADME, Microsome. The essentials: (§2)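 Test compound at 0.5 μM initial concentration incubated with human, mouse or rat liver microsomes (protein 1 mg/mL). Metabolic stability reported as percent of parent compound remaining after incubation.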
Data set [4] can be described thus: Metabolic stability in mouse liver microsomes assessed as parent compound remaining. It counts as ADME, Microsome. In short, it runs like this: as §2
Data set [5] can be described thus: Metabolic stability in rat liver microsomes assessed as parent compound remaining. It counts as ADME, Microsome. The essentials: as §2
In data set [6] the target is T1, Nuclear receptor ROR-gamma (Homo sapiens, UniProt P51449).
T1 sequence (P51449 whole entry): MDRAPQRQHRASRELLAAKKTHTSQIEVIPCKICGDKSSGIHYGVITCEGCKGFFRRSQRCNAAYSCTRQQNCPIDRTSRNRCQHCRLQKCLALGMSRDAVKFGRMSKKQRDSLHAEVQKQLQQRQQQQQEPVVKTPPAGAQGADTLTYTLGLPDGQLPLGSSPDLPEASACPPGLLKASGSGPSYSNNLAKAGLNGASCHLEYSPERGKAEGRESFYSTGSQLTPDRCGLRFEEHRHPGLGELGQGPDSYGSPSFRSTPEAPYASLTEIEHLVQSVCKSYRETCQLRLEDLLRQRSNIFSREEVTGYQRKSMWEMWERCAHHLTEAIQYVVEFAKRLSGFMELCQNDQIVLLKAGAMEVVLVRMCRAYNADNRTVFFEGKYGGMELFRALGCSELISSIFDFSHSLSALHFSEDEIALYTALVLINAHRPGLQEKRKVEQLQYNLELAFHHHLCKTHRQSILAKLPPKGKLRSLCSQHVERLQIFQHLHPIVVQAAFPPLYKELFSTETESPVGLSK
The data set can be described thus: Inverse agonist activity at recombinant full-length human Gal4-fused RORgammat expressed in human Jurkat cells incubated for 18 hrs by steady-glo luciferase reporter gene assay. In kind it is cell-based.

Data set [7] has as its target T1, Nuclear receptor ROR-gamma. Briefly: Inverse agonist activity at RORgammat in CD3 and CD28-stimulated human whole blood assessed as suppression of IL17 preincubated for 1 hr followed by CD3 and CD28 stimulation measured after 20 hrs by AlphaLISA method. In kind it is tissue-based. Background: In Alpha technology, singlet oxygen from a donor bead excites a nearby acceptor bead.

Data set [8] can be described thus: Half life in human liver microsomes. It counts as ADME, Microsome. The essentials:
as §1

A short description of data set [9]: Half life in mouse liver microsomes. It counts as ADME, Microsome. In short, it runs like this:
as §1

Data set [10] in a line: Half life in cynomolgus monkey liver microsomes. In kind it is ADME, Macaca fascicularis, Microsome. The essentials: as §1
Data set [11] can be described thus: Permeability across apical to basolateral membrane in human Caco-2 cells. In kind it is ADME, cell-based. To be noted: read-out: permeability. In short, it runs like this:
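Caco-2 monolayer permeability, apical-to-basolateral direction (Pc, nm/s). An efflux ratio is also reported.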
A general note: Caco-2 cells form a polarised layer with tight junctions and transporters.

A word on the half-life: it is the time in which the quantity being followed falls by half. Broadly, the EC50 is the concentration needed to bring the measured effect to its halfway point.

SMILES strings stand for the structures.

Turning to `CC(C)(O)CNC(=O)[C@@H]1CC[C@@]2(S(=O)(=O)c3ccc(F)cc3)c3ccc(C(F)(C(F)(F)F)C(F)(F)F)cc3CC[C@@H]12`, the half-life in data set [1] is 18 min; in data set [2] it was 27 min.
On to `CC(C)(O)CC(=O)N[C@@H]1CC[C@@]2(S(=O)(=O)c3ccc(F)cc3)c3ccc(C(F)(C(F)(F)F)C(F)(F)F)cc3CC[C@@H]12`, for which the Stabilty worked out at 97% in data set [3], 86% in data set [4] and 90% in data set [5].
For `CC(C)(N)CC(=O)N[C@@H]1CC[C@@]2(S(=O)(=O)c3ccc(F)cc3)c3ccc(C(F)(C(F)(F)F)C(F)(F)F)cc3CC[C@@H]12` the same measures were 98%, 85% and 89%.
In the case of `O=C(N[C@@H]1CC[C@@]2(S(=O)(=O)c3ccc(F)cc3)c3ccc(C(F)(C(F)(F)F)C(F)(F)F)cc3CC[C@@H]12)C1(O)CCCCC1`, the Stabilty in [3] amounted to 50%; in data set [4] it was 56%; in data set [5], 22%.
For `CC(=O)N1CCC(C(=O)N[C@@H]2CC[C@@]3(S(=O)(=O)c4ccc(F)cc4)c4ccc(C(F)(C(F)(F)F)C(F)(F)F)cc4CC[C@@H]23)CC1`, in that order: 61%, 67% and 100%.
On to `CN(C(=O)C(C)(C)O)[C@@H]1CC[C@@]2(S(=O)(=O)c3ccc(F)cc3)c3ccc(C(F)(C(F)(F)F)C(F)(F)F)cc3CC[C@@H]12`, for which the half-maximal effective concentration (EC50) in data set [6] stood at 0.045 µM; in [7], 2.73 µM.
Turning to `O=C(NCCO)N[C@@H]1CC[C@@]2(S(=O)(=O)c3ccc(F)cc3)c3ccc(C(F)(C(F)(F)F)C(F)(F)F)cc3CC[C@@H]12`, the Stabilty came out at 97% in [3], 93% in data set [4] and 41% in data set [5].
For `O=C(CO)N[C@@H]1CC[C@@]2(S(=O)(=O)c3ccc(F)cc3)c3ccc(C(F)(C(F)(F)F)C(F)(F)F)cc3CC[C@@H]12` the same measures were 82%, 65% and 34%.
On to `CC(C)(N)C(=O)N[C@@H]1CC[C@@]2(S(=O)(=O)c3ccc(F)cc3)c3ccc(C(F)(C(F)(F)F)C(F)(F)F)cc3CC[C@@H]12`, for which the EC50 in [6] turned out to be 0.03 µM; in data set [7], 0.164 µM. Moreover, the Stabilty in data set [3] turned out to be 80%; in [4], 100%; in data set [5], 100%.
In the case of `CC(C)(C(=O)N[C@@H]1CC[C@@]2(S(=O)(=O)c3ccc(F)cc3)c3ccc(C(F)(C(F)(F)F)C(F)(F)F)cc3CC[C@@H]12)N1CCNCC1`, in data set [6], the EC50 is 0.063 µM. In addition, the values for the Stabilty in data set [3], in data set [4] and in data set [5] were 74%, 78% and 97%, respectively.
`CC(C)(C(=O)N[C@@H]1CC[C@@]2(S(=O)(=O)c3ccc(F)cc3)c3ccc(C(F)(C(F)(F)F)C(F)(F)F)cc3CC[C@@H]12)N1CCOCC1`: the Stabilty in [3] was 0.3%; in data set [4], 0.3%; in data set [5] it was 0.4%.
For the compound `O=C(N[C@@H]1CC[C@@]2(S(=O)(=O)c3ccc(F)cc3)c3ccc(C(F)(C(F)(F)F)C(F)(F)F)cc3CC[C@@H]12)C1(O)CCNCC1`, the Stabilty in data set [3] is recorded as 100%; in [4], 88%; in [5], 83%.
For `O=C(N[C@@H]1CC[C@@]2(S(=O)(=O)c3ccc(F)cc3)c3ccc(C(F)(C(F)(F)F)C(F)(F)F)cc3CC[C@@H]12)C1(O)CCOCC1`, in that order: 100%, 75% and 66%.
Consider `CC(=O)N[C@@H]1CC[C@@]2(S(=O)(=O)c3ccc(F)cc3)c3ccc(C(F)(C(F)(F)F)C(F)(F)F)cc3CC[C@@H]12`, for which the Stabilty in data set [4] is 90%; in data set [5] it was 100%.
In the case of `C[C@@H](O)C(=O)N[C@@H]1CC[C@@]2(S(=O)(=O)c3ccc(F)cc3)c3ccc(C(F)(C(F)(F)F)C(F)(F)F)cc3CC[C@@H]12`, the Stabilty was found to be 71% in data set [3], 70% in data set [4] and 14% in [5].
With `CC(C)(O)CNC(=O)N[C@@H]1CC[C@@]2(S(=O)(=O)c3ccc(F)cc3)c3ccc(C(F)(C(F)(F)F)C(F)(F)F)cc3CC[C@@H]12`, the Stabilty in data set [3] worked out at 54%; in [5], 42%.
`CS(=O)(=O)N[C@@H]1CC[C@@]2(S(=O)(=O)c3ccc(F)cc3)c3ccc(C(F)(C(F)(F)F)C(F)(F)F)cc3CC[C@@H]12`: the concentration for a half-maximal effect (EC50) in [6] came out at 0.0073 µM; in [7] it was 0.157 µM.
As for `CNC(=O)N[C@@H]1CC[C@@]2(S(=O)(=O)c3ccc(F)cc3)c3ccc(C(F)(C(F)(F)F)C(F)(F)F)cc3CC[C@@H]12`, the Stabilty amounted to 40% in data set [3], 32% in [4] and 10% in data set [5].
For `CC(=O)NCC(=O)N[C@@H]1CC[C@@]2(S(=O)(=O)c3ccc(F)cc3)c3ccc(C(F)(C(F)(F)F)C(F)(F)F)cc3CC[C@@H]12` the same measures were 100%, 93% and 10%.
Turning to `[2H]C([2H])([2H])N1C(=O)C(O)CC1C(=O)N[C@@H]1CC[C@@]2(S(=O)(=O)c3ccc(F)cc3)c3ccc(C(F)(C(F)(F)F)C(F)(F)F)cc3CC[C@@H]12` (single isomer, unassigned), the EC50 in data set [6] was 0.0123 µM; in data set [7] it was 0.134 µM. Also, the values for the Stabilty in data set [3], in [4] and in data set [5] were 99%, 100% and 100%, respectively.
Consider `[2H]C([2H])([2H])N1C(=O)C(F)CC1C(=O)N[C@@H]1CC[C@@]2(S(=O)(=O)c3ccc(F)cc3)c3ccc(C(F)(C(F)(F)F)C(F)(F)F)cc3CC[C@@H]12` (single isomer, unassigned), for which the figures for the Stabilty in [3], in [4] and in data set [5] were 100%, 86% and 100%, respectively. The half-life came out at 46 min in [8]; 38 min in data set [9]; 56 min in [1]; 120 min in data set [2]; 24 min in [10]. Besides, the Papp A→B in data set [11] worked out at 92 nm/s.
